Bioassay records as filed in PubChem.
KCNQ1 pot – potentiates or activates the human KCNQ1 potassium channel; P51787; B-score at 10 µM; CHO-K1 KCNQ1, thallium flux FluxOR fluorescence; hits give high values; actives 0.35% (n = 310,000);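 active means fluorescence ratio B-score, a plate-corrected score, at least three library SD, with initial intensity B-score within 5 SD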
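Test system: CHO-K1 cells stably expressing KCNQ1 / Medium: assay buffer / Also added: depolarizing K+/Tl+ stimulus, K2SO4 and Tl2SO4 each 12.5 mM in 5x stock / Incubation: 90 min dye loading and 20 min compound exposure, both at room temperature / Signal: thallium influx via FluxOR fluorescence, kinetic imaging / Evaluation: B score of baseline-normalized fluorescence ratio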
KCNQ1 block – blocks the human KCNQ1 potassium channel. P51787. CHO-K1 KCNQ1, FluxOR thallium flux fluorescence; hits give high values. B-score at 10 µM. actives 1.3% (n = 310,000). AID 2642;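 active means compounds whose thallium flux B-score, printed positive for inhibition, exceeds three library SD while starting fluorescence stays within three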;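 further: channel opened by potassium depolarization with thallium stimulus after 20 min compound exposure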
Kir21 inh – blocks the mouse Kir2.1 inward-rectifier potassium channel; P35561; B-score at 10 µM; AID 1672; actives 0.85% (n = 310,000); HEK293-Kir2.1, FluxOR thallium flux fluorescence; hits give low values;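 active means fluorescence ratio B-score at or below minus 3 SD of library scores, with starting-brightness B-score within 2 SD, cut at about -4.2 in these data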;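 further: channel flux triggered by added potassium and thallium sulfate stimulus; B-score of peak minus minimum fluorescence over baseline after thallium stimulus; more negative B-score means stronger Kir2.1 block with less thallium influx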
Target sequence (P35561 whole entry, looked up): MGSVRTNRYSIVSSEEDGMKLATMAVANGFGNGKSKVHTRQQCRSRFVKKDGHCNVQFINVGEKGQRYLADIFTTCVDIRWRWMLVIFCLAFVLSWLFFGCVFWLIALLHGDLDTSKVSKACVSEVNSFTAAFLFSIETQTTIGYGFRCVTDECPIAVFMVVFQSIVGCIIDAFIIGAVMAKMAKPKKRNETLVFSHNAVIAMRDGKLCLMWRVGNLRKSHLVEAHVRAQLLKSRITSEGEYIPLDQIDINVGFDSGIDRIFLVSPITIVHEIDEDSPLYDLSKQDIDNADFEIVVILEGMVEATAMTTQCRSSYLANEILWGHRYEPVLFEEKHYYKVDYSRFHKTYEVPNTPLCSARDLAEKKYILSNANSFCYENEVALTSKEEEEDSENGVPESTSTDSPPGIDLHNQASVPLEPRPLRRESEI
KCNK3 block – human KCNK3 channel inhibition, primary screen | O14649 | CHO-KCNK3 thallium flux, FluxOR fluorescence; hits give low values | B-score at 10 µM | actives 0.84% (n = 340,000);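 active means B-score under library mean minus 4 SD, starting fluorescence ratio at most library mean plus 5 SD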;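 further: more negative B-score means stronger inhibition of thallium flux through KCNK3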
KCNK9 block – blocks the human KCNK9 two-pore domain potassium channel. Q9NPC2. HEK293 KCNK9, FluxOR thallium flux fluorescence; hits give low values. B-score at 10 µM. actives 1.2% (n = 310,000). AID 488922;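 active means ratio B-score over 3 SD below the library mean, with starting fluorescence within 5 SD of its mean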;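 further: negative B-score means less thallium flux so channel inhibition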
hERG rescue – hERG (human) protection from proarrhythmic block | CHO-hERG, FluxOR thallium flux, dofetilide IC70 present | actives 0.51% (n = 310,000) | Q12809 | activation (rescue from dofetilide block), less the hit threshold, % at 10 µM;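 active means activation above the mean of controls blocked by dofetilide plus 5 SD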;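 further: thallium influx through hERG after potassium depolarization seen as dye fluorescence rise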
KCNK9 block conf – confirmation of human KCNK9 potassium channel inhibitors; shares compounds with KCNK9 block; actives 43% (n = 4,900); inhibition, % at 10 µM; HEK293 KCNK9 cells, FluxOR thallium flux fluorescence;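 active means thallium signal inhibited by more than 5 SD of the compound-free buffer control wells, on both duplicate plates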;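 further: 0% = assay buffer control wells without compound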
Kir2-1 spec – mouse Kir2.1 off-target activity of KCNK9 modulators. inhibition, % at 10 µM. actives 4% (n = 4,900). shares compounds with KCNK9 block. Kir2.1 cells, FluxOR thallium flux fluorescence. AID 492993;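 active means thallium signal drop more than 5 SD beyond the mean of the no-compound control wells, seen in both duplicate plates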;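 further: signal is fluorescence rise after thallium addition divided by baseline fluorescence; plate controls were assay buffer only for no effect and full block by chlorpromazine control for full effect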
KCNK9 uninduced – second check of KCNK9 modulator effects in non-induced HEK293 cells. shares compounds with KCNK9 block. inhibition, % at 10 µM. actives 40% (n = 4,900). FluxOR thallium flux;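 active means thallium signal drop beyond 5 SD of the untreated control mean, on both duplicate plates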;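 further: plate controls were buffer only IC0 wells for no effect and SID17386958 at its maximal inhibitory level for full effect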
The depositor's hits bear a star; i = inactive; x = no result shown. Sampled rows, rich in hits. Any-hit rate of the full collection: about 3.8%.

SMILES	KCNQ1 pot	KCNQ1 block	Kir21 inh	KCNK3 block	KCNK9 block	hERG rescue	KCNK9 block conf	Kir2-1 spec	KCNK9 uninduced
Cc1cccc(NC(=O)CCS(=O)(=O)c2cccc3nsnc23)c1C	i	i	-0.22	i	i	-8	x	x	x
CN(CC(=O)Nc1ccc(Cl)c(C(F)(F)F)c1)C(=O)c1ccc(N2CCOCC2)c([N+](=O)[O-])c1	i	i	0.1	i	i	-23	x	x	x
N#CC1C(=O)NC(c2ccccc2)=CC1c1ccccc1 (configuration not stated)	x	x	x	i	x	x	x	x	x
CC[n+]1c(/C=C/N(C)c2ccccc2)oc2ccc(F)cc21	i	i	-3.2	i	i	-17	x	x	x
COc1ccccc1C(CC(=O)Nc1nccs1)c1ccco1 (configuration not stated)	i	i	-0.52	i	i	-4	x	x	x
Cc1c(C)c(C)c(C(=O)c2ccc(NC(=O)c3ccccc3C(=O)O)cc2)c(C)c1C	i	i	1.3	i	i	-12	i	i	i
Cc1ccc(C)c(NC(=S)N/N=C2/CCCCc3ccccc32)c1	i	i	0.42	i	i	-4	i	i	i
CCN1CCN(c2ccc(S(=O)(=O)N3CCOCC3)cc2NC(=O)c2ccc(F)cc2Cl)CC1	i	i	-0.04	i	i	-10	x	x	x
O=C1ON=C(c2ccc(Cl)cc2)/C1=C/c1ccc(O)cc1	i	8*	-6.1*	x	i	-9	i	i	i
O=C(Cc1c(F)cccc1Cl)NNC(=S)Nc1ccc(S(=O)(=O)Nc2ncccn2)cc1	i	i	-0.1	i	i	-9	x	x	x
O=C(Oc1ccc2ccccc2c1Cl)N1CCCCCC1	i	i	0.19	i	-13*	-5	37%*	i	28%*
O=C(CSCc1ccc(Br)cc1)Nc1ccccc1C(=O)N1CCOCC1	i	i	-2.3	i	i	-1	x	x	x
CN(CCCC1CCCC1)C(=O)c1cc(COc2ccc(F)cc2F)on1	i	i	-1.6	i	i	-13	i	i	i
CC(C(=O)Nc1nc(-c2ccc(F)cc2)cs1)N1C(=O)C2CC=CCC2C1=O (configuration not stated)	x	x	x	i	x	x	x	x	x
CCOC(=O)c1c(C)[nH]c(C)c1C(=O)CSc1nc2ccccc2c(=O)n1-c1ccccc1C	i	i	0.63	i	-9.6*	-12	32%*	i	34%*
COc1ccccc1N(C(=O)NCc1ccccc1)C1=NCC(C)S1 (configuration not stated)	i	i	-0.45	i	i	-4	i	i	i
CCCC(=O)Nc1cc(C)cn(Cc2c(F)cccc2Cl)c1=O	i	i	1.8	i	i	1	x	x	x
Clc1ccc(CSc2snnc2-c2ccccc2)c(Cl)c1	i	7*	-2	i	i	-17	i	i	25%*
COc1ccc(NC(=O)CSc2nnc(Cc3cccs3)n2-c2ccc(C)cc2)cc1	i	i	-1	i	i	-7	i	i	i
CC(C)Oc1ccc(C(=O)Nc2ccccc2N2CCCC2)cc1	i	i	-0.48	i	-14*	-5	58%*	i	29%*
CCCCC(=O)Oc1ccccc1C1SCc2cc(C)c(C)cc2CS1	i	i	-0.14	i	i	-9	x	x	x
Cc1cccc(NC(=S)NC(=O)Cc2ccccc2)c1C	i	i	-0.23	i	i	-4	x	x	x
COc1cc2c(cc1NC(=S)Nc1cccc3ccccc13)oc1ccccc12	i	i	-4.1	i	i	-5	x	x	x
Cc1ccc(-c2csc(NC(=O)CSC3=NCCS3)n2)cc1	i	i	-0.74	i	i	-17	i	i	i
Cc1sc2cc3c(c(C(=O)c4ccccc4)[n+]2c1C)-c1cccc2cccc-3c12	i	i	-13*	x	-10*	-46	41%*	64%*	34%*
SMILES	KCNQ1 pot	KCNQ1 block	Kir21 inh	KCNK3 block	KCNK9 block	hERG rescue	KCNK9 block conf	Kir2-1 spec	KCNK9 uninduced
CC(CNCCCn1cnc2c(OCc3ccccc3)ncnc21)c1ccccc1 (configuration not stated)	x	x	x	i	x	x	x	x	x
COc1ccc(S(=O)(=O)NCc2cc(=O)n(C)c(=O)n2C)cc1C	i	i	0.77	i	i	-5	x	x	x
CN(CCOc1ccc(Cl)cc1)C(=O)C1CCN(C(=O)c2ccc(F)cc2)CC1	i	i	-0.86	i	i	-15	x	x	x
O=C(CN1c2cccc3cccc(c23)S1(=O)=O)Nc1ccccc1	i	i	1.8	i	i	-5	x	x	x
CC(SC1=Nc2ccccc2C2CC=NN12)C(=O)NC1(C#N)CCCCC1 (configuration not stated)	i	i	-4.6*	i	-10*	-17	46%*	i	42%*
CC(=O)N1CCc2ccc(S(=O)(=O)N3CC(C)OC(C)C3)cc21 (configuration not stated)	i	i	-0.1	i	i	-2	x	x	x
CCN(Cc1ccc2c(c1)OCCO2)C(=O)CSc1nc(C)nc2sc(C)c(C)c12	x	x	x	i	x	x	x	x	x
Cc1ccccc1NC(=O)Cc1nc(COC(=O)Cc2c(F)cccc2Cl)cs1	x	x	x	i	x	x	x	x	x
O=C(Nc1ccc(F)cc1)NC1CCCCCCC1	i	i	-0.18	i	i	-7	x	x	x
Cc1ccc(C(C)C)c(OCc2nn(CC(=O)c3ccc(OC(F)F)cc3)c3[n+]2CCCCC3)c1	i	9*	-2.3	i	-8.4*	-28	51%*	i	i
CCOC(=O)C1(Cc2ccccc2)CCN(Cc2cccn2-c2nccs2)CC1	i	i	-0.53	i	i	-7	i	i	i
Cc1ccc(/C=N/NC(=O)CSc2nc3ccccc3n2Cc2ccc(Cl)cc2)o1	i	i	1.4	i	-21*	-11	62%*	i	50%*
